Measured values pooled from the literature.
Each line is one published result; the experiments were not run side by side.
Target: Protein kinase C epsilon type (PRKCE, Homo sapiens, UniProt Q02156)
Sequence (Q02156 1-737, as in one of the studies): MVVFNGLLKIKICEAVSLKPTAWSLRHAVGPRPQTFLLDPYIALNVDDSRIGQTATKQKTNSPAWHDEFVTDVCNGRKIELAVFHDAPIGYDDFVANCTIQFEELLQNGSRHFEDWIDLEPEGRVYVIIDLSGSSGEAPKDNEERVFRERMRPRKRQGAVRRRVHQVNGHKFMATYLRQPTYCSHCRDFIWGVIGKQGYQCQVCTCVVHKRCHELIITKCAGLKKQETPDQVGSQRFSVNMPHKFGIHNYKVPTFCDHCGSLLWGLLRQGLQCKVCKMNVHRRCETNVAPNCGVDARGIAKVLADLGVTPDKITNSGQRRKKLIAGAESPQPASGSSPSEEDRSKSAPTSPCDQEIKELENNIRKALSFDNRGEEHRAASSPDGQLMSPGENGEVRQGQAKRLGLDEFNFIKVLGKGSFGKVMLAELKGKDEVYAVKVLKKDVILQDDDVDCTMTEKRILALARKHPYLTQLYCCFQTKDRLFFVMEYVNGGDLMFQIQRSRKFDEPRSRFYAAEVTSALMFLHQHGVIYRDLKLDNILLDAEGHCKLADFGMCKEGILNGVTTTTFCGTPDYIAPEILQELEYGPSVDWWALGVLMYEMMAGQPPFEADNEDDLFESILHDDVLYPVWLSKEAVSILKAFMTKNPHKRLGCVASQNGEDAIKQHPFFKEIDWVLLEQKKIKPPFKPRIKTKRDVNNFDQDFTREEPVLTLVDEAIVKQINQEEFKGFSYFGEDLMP

Cc1c[nH]c2nccc(Oc3c(F)cc(Nc4cc(Cl)nc(N)n4)cc3F)c12 — remaining binding (cell-free assay, competition with immobilised ligand; 0.1 µM): 96%
FC(F)(F)Oc1cccc(-c2cnc3ccc(-c4ccncc4)nn23)c1 — remaining binding (cell-free assay, competition with immobilised ligand; 5 µM): 62%
COc1cnc(Nc2cccc(S(N)(=O)=O)c2)nc1N1CCN(c2ccccc2)C(=O)C1 — remaining binding (binding, competition with immobilised ligand; 1 µM): 100%
O=C(c1ccc(Nc2ncc(Cl)c(-c3ccc(Cl)s3)n2)cc1)N1CCC(N2CCCC2)CC1 — remaining binding (binding, competition with immobilised ligand; 1 µM): 45%
Cn1nc(C(=O)NCc2ccc(C(=O)O)cc2)cc1-c1ccc2[nH]ccc2c1 — remaining binding (cell-free assay, competition with immobilised ligand; 0.1 µM): 64%
C[C@H]1CCN(c2nccc(-c3cnn4ncccc34)n2)C1 — remaining binding (binding; 1 µM): 100%
C[C@@H](c1ccc(-n2cnc3c(N)ncnc32)cc1)N1CCc2nn(C)c(Cc3ccccc3)c2C1=O — remaining binding (binding, competition with immobilised ligand; 0.1 µM): 74%
COc1ccc2c(O[C@@H]3C[C@H]4C(=O)N[C@]5(C(=O)O)CC5/C=C\CCCCC[C@H](NC(=O)OC5CCCC5)C(=O)N4C3)cc(-c3csc(NC(=O)C(C)C)n3)nc2c1C (some centres unmarked) — remaining binding (cell-free assay, competition with immobilised ligand; 1 µM): 58%
O=C(NCCCN1CCOCC1)c1ccc(Nc2ncc(Cl)c(-c3ccc(Cl)s3)n2)cc1 — remaining binding (binding, competition with immobilised ligand; 1 µM): 67%
N#Cc1ccccc1CSc1nnc2c(n1)[nH]c1ccccc12 — remaining binding (binding, competition with immobilised ligand; 10 µM): 100%
COc1cc(-c2cn(C3CCc4c(F)cccc4N(CC(F)(F)F)C3=O)nn2)ccc1-n1cnc(C)c1 (centres unmarked) — remaining binding (cell-free assay, competition with immobilised ligand; 1 µM): 100%
COc1cnc(Nc2cccc(S(N)(=O)=O)c2)nc1N1CCN(c2ccccc2)CC1 — remaining binding (binding, competition with immobilised ligand; 1 µM): 100%
c1cncc(-c2cccc(Nc3nccc(NC4CCCCC4)n3)c2)c1 — remaining binding (binding, competition with immobilised ligand; 10 µM): 46%
CN(c1nccc(-c2cnn3ncccc23)n1)C1CC1 — remaining binding (binding; 1 µM): 83%
CN(C)C(=O)Cn1cc(-c2nc(C3(c4ccc(-c5cnc(N)nc5)cc4)CC3)no2)cn1 — remaining binding (cell-free assay, competition with immobilised ligand; 1 µM): 90%
CN(CCCC(F)(F)F)c1nccc(-c2cnn3ncccc23)n1 — remaining binding (binding; 1 µM): 82%
O=C(N[C@H]1CCCCC/C=C\C2C[C@@]2(C(=O)O)NC(=O)[C@@H]2C[C@@H](Oc3ccncc3)CN2C1=O)OC1CCCC1 (some centres unmarked) — remaining binding (cell-free assay, competition with immobilised ligand; 1 µM): 100%
COc1ccnn2ncc(-c3ccnc(N(C)C)n3)c12 — remaining binding (binding; 1 µM): 100%
C[C@@H]1CN(c2ccc3ncc(-c4ccc5[nH]nc(C6CC6)c5c4)n3n2)C[C@H](C)O1 — remaining binding (binding, competition with immobilised ligand; 50 nM): 86%
O=C(Nc1c[nH]nc1C(=O)NC1CCNCC1)c1cc(F)cc(F)c1 — remaining binding (binding, competition with immobilised ligand; 1 µM): 70%
F[C@@H]1CCN(c2nccc(-c3cnn4ncccc34)n2)C1 — remaining binding (binding; 1 µM): 88%
COCCOc1nc(-c2ccc(Cl)nc2)nc2c1CN(C(=O)c1ncn3ccccc13)CC2 — remaining binding (cell-free assay, competition with immobilised ligand; 0.1 µM): 89%
CN(C)c1ncc(F)c(-c2cnn3ncccc23)n1 — remaining binding (binding; 1 µM): 95%
CSc1cccnc1N1CCN(Cc2nc3ccccc3[nH]2)CC1 — remaining binding (cell-free assay, competition with immobilised ligand; 1 µM): 77%
N[C@@H]1CCN(c2nccc(-c3cnn4ncccc34)n2)C1 — remaining binding (binding; 1 µM): 97%
Cc1cnc(Nc2ccc(C(=O)N3CCC(N4CCCC4)CC3)cc2)nc1-c1cc2ccccc2s1 — remaining binding (binding, competition with immobilised ligand; 1 µM): 26%
